Results reported in ChEMBL document CHEMBL3272050, “Prostaglandin prodrugs. 5.1 Prostaglandin E2 ethylene ketal” (J Med Chem, 1977).
Calls of active or inactive are those of the source. The rule behind the calls is not given here.

Experiments:
[1] = Chemical stability of the compound assessed as formation of prostaglandin E2 at 6.31 x 10^-4 M at pH 2.08 at 25 degC by HPLC analysis; assay type: physicochemical; details: buffer, pH 2.08, 631 µM
In short: (§1)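 Ketal incubated at 25 ± 0.5 °C, pH 2.0–6.5, in 0.1 M buffers (HCl, chloroacetic, acetic, succinic, phosphoric) with ionic strength set to 0.10 M by KCl. Initial ketal was 0.25 mg/mL at pH 2.0–3.5 and 0.50 mg/mL at pH 4.5–6.5. Timed aliquots were EtOAc-extracted for HPLC at 263 nm, quantified by peak-area ratios against calibration mixtures, and first-order rate constants fitted.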

[2] = Chemical stability of the compound assessed as formation of prostaglandin E2 at 6.31 x 10^-4 M at pH 2.99 at 25 degC by HPLC analysis; assay type: physicochemical; details: buffer, pH 2.99, 631 µM; in short: as §1
[3] = Chemical stability of the compound assessed as formation of prostaglandin E2 at 6.31 x 10^-4 M at pH 3.50 at 25 degC by HPLC analysis; assay type: physicochemical; details: buffer, pH 3.5, 631 µM; in short: as §1
[4] = Chemical stability of the compound assessed as formation of prostaglandin E2 at 12.61 x 10^-4 M at pH 4.53 at 25 degC by HPLC analysis; assay type: physicochemical; details: buffer, pH 4.53, 1261 µM; in short: as §1
[5] = Chemical stability of the compound assessed as formation of prostaglandin E2 at 12.61 x 10^-4 M at pH 5.50 at 25 degC by HPLC analysis; assay type: physicochemical; details: buffer, pH 5.5, 1261 µM; in short: as §1
[6] = Chemical stability of the compound assessed as formation of prostaglandin E2 at 12.61 x 10^-4 M at pH 6.50 at 25 degC by HPLC analysis; assay type: physicochemical; details: buffer, pH 6.5, 1261 µM; in short: as §1
[7] = Chemical stability of the compound assessed as formation of prostaglandin E2 at pH 2.08 to 6.50 at 25 degC by HPLC analysis; assay type: physicochemical; details: buffer; in short: as §1
[8] = Chemical stability of the compound assessed as half life of formation of prostaglandin E2 at pH 2 at 25 degC by HPLC analysis; assay type: physicochemical; details: buffer; in short: as §1
[9] = Drug metabolism assessed as disappearance of compound at pH 3.5 at 25 degC by HPLC analysis; assay type: physicochemical; details: read-out: Drug metabolism; in short: as §1
[10] = test system: Rhesus monkey; assay: Increase of uterine motility in rhesus monkey at 5.62 mg, po administered on 100th day of pregnancy; assay type: functional, organism-based; details: Macaca mulatta
In short: (§2)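 Female rhesus monkeys on day 100 of pregnancy received an oral dose of 5.62 or 16.87 mg in 0.1 M THAM buffer, pH 8.5. Uterine contraction frequency and amplitude (mmHg) were recorded through an open-ended catheter in the amniotic cavity and compared with pretreatment activity.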

[11] = test system: Rhesus monkey; assay: Increase of uterine contractions in rhesus monkey at 5.62 mg, po administered on 100th day of pregnancy; assay type: functional, organism-based; details: Macaca mulatta; in short: as §2
[12] = test system: Rhesus monkey; assay: Increase of amplitude of uterine contractions in rhesus monkey at 5.62 mg, po administered on 100th day of pregnancy; assay type: functional, Macaca mulatta; in short: as §2
[13] = test system: Rhesus monkey; assay: Increase of uterine contractions in rhesus monkey at 16.87 mg, po administered on 100th day of pregnancy; assay type: functional, organism-based; details: Macaca mulatta; in short: as §2
[14] = test system: Rhesus monkey; assay: Increase of amplitude of uterine contractions in rhesus monkey at 16.87 mg, po administered on 100th day of pregnancy; assay type: functional, organism-based; details: Macaca mulatta; in short: as §2
[15] = Chemical stability of the compound assessed as formation of prostaglandin A2 at 6.31 x 10^-4 M at pH 3.50 at 25 degC by HPLC analysis; assay type: physicochemical; details: buffer, pH 3.5, 631 µM; in short: as §1
[16] = Chemical stability of the compound assessed as formation of prostaglandin A2 at 12.61 x 10^-4 M at pH 4.53 at 25 degC by HPLC analysis; assay type: physicochemical; details: buffer, pH 4.53, 1261 µM; in short: as §1
[17] = Chemical stability of the compound assessed as formation of prostaglandin A2 at pH 2.08; assay type: physicochemical; details: buffer
[18] = Chemical stability of the compound assessed as formation of prostaglandin A2 at pH 2.99; assay type: physicochemical; details: buffer
[19] = Chemical stability of the compound assessed as formation of prostaglandin A2 at pH 3.50; assay type: physicochemical; details: buffer, pH 3.5
[20] = Chemical stability of the compound assessed as formation of prostaglandin A2 at pH 4.53; assay type: physicochemical; details: buffer
[21] = Chemical stability of the compound assessed as formation of prostaglandin A2 at pH 5.50; assay type: physicochemical; details: buffer, pH 5.5
[22] = Chemical stability of the compound assessed as formation of prostaglandin A2 at pH 6.50; assay type: physicochemical; details: buffer, pH 6.5
[23] = Chemical stability of the compound assessed as half life of formation of prostaglandin A2 at pH 2 at 25 degC by HPLC analysis; assay type: physicochemical; details: buffer; in short: as §1

Work on CCCCC[C@H](O)/C=C/[C@H]1[C@H](O)CC2(OCCO2)[C@@H]1C/C=C\CCCC(=O)O yielded a K [1] of 1.93 ×10⁻⁴ /s, a K [2] of 2.29 ×10⁻⁵ /s and a K [3] of 5.78 ×10⁻⁶ /s. For the same molecule, the K [4] was 7.61 ×10⁻⁷ /s, the K [5] was 1.71 ×10⁻⁷ /s and the K [6] was 2.58 ×10⁻⁸ /s. It also gave a K [7] of 2.24 ×10⁻² /s/M, a t1/2 [8] of 1 h and a degraded [9] of 70%. The Activity [10] was “Active”, the Activity [11] was “Active” and the Activity [12] was 7 mmHg. For the same molecule, the Activity [13] was “Active” and the Activity [14] was “Active”.
With CCCCC[C@H](O)/C=C/[C@H]1[C@H](O)CC(=O)[C@@H]1C/C=C\CCCC(=O)O [DINOPROSTONE] the K [15] was 5.8 ×10⁻⁷ /s, the K [16] was 3.36 ×10⁻⁷ /s and the K [17] was 5.8 ×10⁻⁷ /s. It also gave a K [18] of 2.8 ×10⁻⁷ /s, a K [19] of 2.3 ×10⁻⁷ /s and a K [20] of 3.1 ×10⁻⁷ /s. For the same molecule, the K [21] was 4 ×10⁻⁷ /s, the K [22] was 5.3 ×10⁻⁷ /s and the t1/2 [23] was 336 h.
